# In ChEMBL document CHEMBL1811914, “Bioactive compounds from the aerial parts of Brachystemma calycinum and structural revision of an octacyclopeptide” (J Nat Prod, 2011):
# Activity calls are given as the source filed them. No cut-off for these calls is given here. Where a SMILES comes first, the peptide text is derived from it.
# What was measured:
# CRL-2573 [1] = test: Inhibition of high glucose-induced CCL2 secretion in rat CRL-2573 cells at 10 uM after 24 hrs by ELISA; assay type: functional, cell-based
# Outline: (§1)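 Rat mesangial cells (CRL-2573) grown in DMEM with 5.6 mM D-glucose (pH 7.4), 20% FCS, penicillin/streptomycin, 10 mM HEPES. At 80% confluence, growth arrested in 0.5% FCS for 24 h. Pretreated 1 h with compound (1 or 10 μM), then high glucose 24 h. Supernatant analyte quantified by sandwich ELISA, normalized to total cell protein (BCA).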
# CRL-2573 [2] = test: Inhibition of high glucose-induced IL-6 secretion in rat CRL-2573 cells at 10 uM after 24 hrs by ELISA; assay type: functional, cell-based; outline: as §1
# CRL-2573 [3] = test: Inhibition of high glucose-induced collagen-4 secretion in rat CRL-2573 cells at 10 uM after 24 hrs by ELISA; assay type: functional, cell-based; outline: as §1
# CRL-2573 [4] = test: Antioxidant activity against high glucose-induced intracellular ROS production in rat CRL-2573 cells assessed as carboxymethyl-H2-dichlorofluorescein diacetate conversion to 2',7'-dichlorofluorescein at 1 to 10 uM preincubated for 1 hr prior to high glucose challenge by flow cytometer; assay type: functional, cell-based
# Outline: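 Rat mesangial cells cultured and growth-arrested as for secretion assays. Exposed to 5.6 mM (normal) or 25 mM (high) D-glucose for up to 24 h, with or without compound preincubation. Intracellular ROS then measured.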
# CRL-2573 [5] = test: Antioxidant activity against high glucose-induced intracellular superoxide ion production in rat CRL-2573 cells at 1 to 10 uM measured every minute for 30 mins by lucigenin-enhanced chemiluminescence assay in presence of NADPH; assay type: functional, cell-based
# Outline: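 Homogenates of cultured rat mesangial cells (100 μg/well) assayed by lucigenin-enhanced chemiluminescence. Dark-adapted lucigenin (5 μM) with or without NADPH (100 μM) added immediately before reading. Signal recorded every minute for 30 min.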
# RAW264.7 = test: Inhibition of LPS-induced nitric oxide production in […] cells at 25 uM; assay type: functional, cell-based
# CRL-2573 [6] = test: Inhibition of high glucose-induced collagen-1 secretion in rat CRL-2573 cells at 10 uM after 24 hrs by ELISA; assay type: functional, cell-based; outline: as §1
# [7] = Cytotoxicity in rat CRL-2573 cells at 10 uM after 24 hrs by trypan blue exclusion assay; assay type: cell-based; conditions: crl-2573, 24 h
SMILES,inhibition (CRL-2573 [1]),inhibition (CRL-2573 [2]),inhibition (CRL-2573 [3]),Activity (CRL-2573 [4]),Activity (CRL-2573 [5]),inhibition (RAW264.7),inhibition (CRL-2573 [6]),Activity [7]
COC1CCC(=O)N1[C@@H]1C=C(COC(=O)c2ccc[nH]2)CO1 (some centres undefined),Active,Active,Active,–,–,–,–,–
"CC(C)C[C@@H]1NC(=O)CNC(=O)[C@H](C)NC(=O)[C@@H]2CCCN2C(=O)[C@@H]2CCCN2C(=O)[C@H](Cc2ccccc2)NC(=O)[C@H]([C@@H](C)O)NC(=O)[C@H](C)NC1=O (HELM PEPTIDE1{A.G.L.A.T.F.P.P}$PEPTIDE1,PEPTIDE1,1:R1-8:R2$$$V2.0)",Active,Active,Active,Active,Active,inactive,Active,Non-toxic
"CC(C)C[C@@H]1NC(=O)CNC(=O)[C@H](C(C)C)NC(=O)[C@@H]2CCCN2C(=O)[C@H](Cc2ccccc2)NC(=O)[C@H]([C@@H](C)O)NC(=O)[C@@H]2CCCN2C(=O)[C@H]([C@@H](C)O)NC1=O (HELM PEPTIDE1{F.P.V.G.L.T.P.T}$PEPTIDE1,PEPTIDE1,1:R1-8:R2$$$V2.0)",Active,Active,Active,–,–,–,–,–
